{"source": "PubChem BioAssay AID573", "about": "(SRMLSC, 2007)", "note": "About 1,400 (2.2%) of roughly 65,000 compounds were called active.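 How the source made its calls: active means growth inhibition at or above a cutoff equal to the mean over every tested compound plus 3 SD (cut at about 60% in these data); inactive means the rest.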 The list comes from a sample in which actives are over-represented; it also holds similar structures and randomly drawn compounds.", "data": [{"experiment": "growth inhibitors of E. coli tolC mutant, primary screen, strain BW25113 ΔtolC::kan, 384-well (AID 573);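 further: growth measured after 20 h incubation at 37 °C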", "details": "OD615, hits give high values, screened at 10 µM (by protocol)", "how_it_was_run": "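Assay system: tolC-deleted E. coli BW25113. Medium: kanamycin-containing LB broth (50 µg/mL). Dosing: 10 µM final, single dose. Timing: bacterial growth with compound for 20 h at 37 °C. Detection: A615 absorbance measurement. Read-out basis: growth inhibition in percent.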", "values": [{"smiles": "COc1ccc(-n2c(SCC(=O)OC(C)C)nnc2-c2ccccn2)cc1", "growth inhibition": "4.58% (inactive)"}, {"smiles": "COC(=O)NC1(C(F)(F)F)NC(=O)N(C2CCCCC2)C1=O", "note": "(stereo not drawn)", "growth inhibition": "-5.17% (inactive)"}, {"smiles": "CCOC(=O)c1c(-n2cnnn2)sc(C)c1C", "growth inhibition": "1.46% (inactive)"}, {"smiles": "CC(C)CCNC(=O)CCNS(=O)(=O)c1ccc(Cl)cc1", "growth inhibition": "7.04% (inactive)"}, {"smiles": "COc1ccccc1N1CCN(C(=O)c2cc3c(-c4ccc(Cl)cc4)nn(C)c3s2)CC1", "growth inhibition": "14.7% (inactive)"}, {"smiles": "CCn1c(SCC(=O)Nc2nc3ccc(OC)cc3s2)nnc1-c1ccoc1C", "growth inhibition": "27.9% (inactive)"}, {"smiles": "CC(C)c1nc(N2CCOCC2)c(C#N)c2c1COC(C)(C)C2", "growth inhibition": "8.03% (inactive)"}, {"smiles": "CCOC(=O)c1cc2sccc2n1Cc1ccc(C#N)cc1", "growth inhibition": "62.5% (active)"}, {"smiles": "COc1ccc(C2N=C(N)N=C(N)N2c2ccccc2)cc1OC", "note": "(stereo not drawn)", "growth inhibition": "4.96% (inactive)"}, {"smiles": "CC1(C)CC(=O)c2cc(OCC(=O)NCC3CCCO3)ccc2O1", "note": "(stereo not drawn)", "growth inhibition": "-5% (inactive)"}, {"smiles": "CCOC(=O)C1CCc2nc3ccccc3c(=O)n21", "note": "(stereo not drawn)", "growth inhibition": "-18.7% (inactive)"}, {"smiles": "CCS(=O)(=O)n1nc(-c2ccccc2)nc1SCc1ccccc1", "growth inhibition": "62.5% (active)"}, {"smiles": "CC(C)COC(=O)C1C2C=CC3(CN(C(C)c4ccc(Br)cc4)C(=O)C13)O2", "note": "(stereo not drawn)", "growth inhibition": "-3.74% (inactive)"}, {"smiles": "C=CCOc1nc2c(c(=O)n(C)c(=O)n2C)n1Cc1ccc(Cl)cc1Cl", "growth inhibition": "12.2% (inactive)"}, {"smiles": "COC(=O)c1cc(C(=O)CSc2nc(C)cc(C)n2)ccc1O", "growth inhibition": "68% (active)"}, {"smiles": "Cn1c(=O)[nH]c(=O)c2c1nc(NCCCn1ccnc1)n2Cc1cccc(Br)c1", "growth inhibition": "-18.6% (inactive)"}, {"smiles": "O=C(Nc1cccc(F)c1)c1ccc(S(=O)(=O)N2CCCC2)cc1", "growth inhibition": "8.01% (inactive)"}, {"smiles": "CCOC(=O)c1cc(-c2ccc(Cl)s2)nc2c1c(C)nn2C", "growth inhibition": "8.55% (inactive)"}, {"smiles": "COc1c(F)c(F)c(-c2csc(N)n2)c(F)c1F", "growth inhibition": "9.92% (inactive)"}, {"smiles": "CS(=O)(=O)N(CC(=O)N1CCN(c2cccc(Cl)c2)CC1)c1ccccc1", "growth inhibition": "1.41% (inactive)"}, {"smiles": "CCOc1ccccc1NC(=O)Nc1cc(OC)ccc1OC", "growth inhibition": "-9.62% (inactive)"}, {"smiles": "CC1(C)Cc2ccccc2-c2nc(CN3CCOCC3)[nH]c(=O)c21", "growth inhibition": "5.57% (inactive)"}, {"smiles": "Cc1cc(C)c(C#N)c(SCc2[nH]nc3c2C(c2ccccc2)C(C#N)=C(N)O3)n1", "note": "(stereo not drawn)", "growth inhibition": "18.3% (inactive)"}, {"smiles": "O=C(NCc1ccco1)C1CCCN(S(=O)(=O)c2cccc3nonc23)C1", "note": "(stereo not drawn)", "growth inhibition": "-21.5% (inactive)"}, {"smiles": "CC(C)CNC(=O)c1cc(-c2ccc(Br)cc2)on1", "growth inhibition": "1.43% (inactive)"}, {"smiles": "CCCCC(=O)N(c1ccc(OC)cc1)C1C=CS(=O)(=O)C1", "note": "(stereo not drawn)", "growth inhibition": "-9.87% (inactive)"}, {"smiles": "Cc1cc(NS(=O)(=O)c2ccccc2)no1", "growth inhibition": "-26.8% (inactive)"}, {"smiles": "O=C(COC(=O)c1ccc(Oc2ccccc2)cc1)Nc1nnc(-c2ccccc2)o1", "growth inhibition": "100% (active)"}, {"smiles": "O=C(O)C1CC=CCC1C(=O)NCCc1ccccc1", "note": "(stereo not drawn)", "growth inhibition": "-21.4% (inactive)"}, {"smiles": "COc1ccc(CCN2C(=O)c3[nH]nc(-c4ccccc4O)c3C2c2ccc(C)cc2)cc1OC", "note": "(stereo not drawn)", "growth inhibition": "64.4% (active)"}, {"smiles": "O=C(CN1CCN(c2nc(-c3ccccc3)cs2)CC1)NCc1ccc2c(c1)OCO2", "growth inhibition": "50% (inactive)"}, {"smiles": "FC(F)(F)COc1nc(N2CCCCC2)nc(N2CCNCC2)n1", "growth inhibition": "10.5% (inactive)"}, {"smiles": "CC(=O)N1C(=O)C2(Nc3ccccc3N2)c2ccccc21", "growth inhibition": "-14% (inactive)"}, {"smiles": "CC(C)OCCCNc1ncnc2c1[nH]c1ccc(F)cc12", "growth inhibition": "96.2% (active)"}, {"smiles": "COC(=O)CSC1=C(C#N)C(c2ccccc2OC)C(C(=O)OC)C(=O)N1", "note": "(stereo not drawn)", "growth inhibition": "-1.55% (inactive)"}, {"smiles": "Cc1cc2nc(-c3ccc(NC(=O)c4cccnc4)cc3)oc2cc1C", "growth inhibition": "10.2% (inactive)"}, {"smiles": "CCCC(C(=O)N1CCOCC1)N1C(=O)C2C3C=CC(C3)C2C1=O", "note": "(stereo not drawn)", "growth inhibition": "-13.1% (inactive)"}, {"smiles": "COc1ccc(CCNC(=O)c2cc3sccc3n2C)cc1OC", "growth inhibition": "7.67% (inactive)"}]}]}
